In assay [1] the test system is SARS-CoV-2. The assay can be described thus: Antiviral activity against SARS-CoV-2 assessed as inhibition of viral infection in 293T/ACE2 cells preincubated for 30 min followed by cells addition for 12 hrs and complete medium replacement and measured after 48 hrs by luciferase assay. The class given is functional, organism-based. The note with it: Severe acute respiratory syndrome coronavirus 2, 293T/ACE2. A digest of the protocol:
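ACE2-293T cells (10^4/well) were plated 12 h before infection. Pseudovirus was mixed with peptides serially diluted in FBS-free DMEM for 30 min at 37 °C and added to the cells. After 12 h the medium was replaced with complete medium and cells were incubated 48 h more. Luciferase activity was read.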

Assay [2] relates to SARS-CoV-2. The assay can be described thus: Antiviral activity against SARS-CoV-2 assessed as inhibition of viral infection in Caco-2 cells preincubated for 30 min followed by cells addition for 12 hrs and complete medium replacement and measured after 48 hrs by luciferase assay. The class given is functional, organism-based. The note with it: Severe acute respiratory syndrome coronavirus 2, Caco-2.

Residues, ends and D or L forms follow the SMILES beside them.

As a reminder, the IC50 is the concentration at which inhibition is half-maximal. As for `CC[C@H](C)[C@H](NC(C)=O)C(=O)N[C@@H](CCC(=O)O)C(=O)N[C@@H](CCC(=O)O)C(=O)N[C@H](C(=O)N[C@H](C(=O)N[C@@H](CCCCN)C(=O)N[C@@H](CCCCN)C(=O)N[C@H](C(=O)N[C@@H](Cc1c[nH]cn1)C(=O)N[C@@H](Cc1c[nH]cn1)C(=O)N[C@H](C(=O)N[C@@H](CCC(=O)O)C(=O)N[C@@H](CCCNC(=N)N)C(=O)N[C@@H](C)C(=O)N[C@H](C(=O)N[C@@H](CCC(=O)O)C(=O)N[C@@H](C)C(=O)N[C@@H](CCC(N)=O)C(=O)N[C@@H](CCC(N)=O)C(=O)N[C@@H](CCCCN)C(=O)N[C@@H](CC(C)C)C(=O)N[C@@H](CC(C)C)C(=O)N[C@@H](CCC(N)=O)C(=O)N[C@@H](CC(C)C)C(=O)N[C@H](C(=O)N[C@H](C(=O)N[C@@H](Cc1c[nH]c2ccccc12)C(=O)NCC(=O)N[C@H](C(=O)N[C@@H](CCCCN)C(=O)N[C@@H](CCC(N)=O)C(=O)N[C@@H](CC(C)C)C(=O)N[C@@H](CCC(N)=O)C(=O)N[C@@H](C)C(=O)N[C@@H](CCCNC(=N)N)C(=O)N[C@H](C(=O)N[C@@H](CC(C)C)C(N)=O)[C@@H](C)CC)[C@@H](C)CC)C(C)C)[C@@H](C)O)[C@@H](C)CC)[C@@H](C)CC)[C@@H](C)CC)C(C)C)[C@@H](C)CC` (Ac-IEEIVKKIHHIERAIEAQQKLLQLTVWGIKQLQARIL-NH2), the IC50 in the assay with SARS-CoV-2 [1] and in the assay on SARS-CoV-2 [2] was over 20 µM in each case.

Source of the values: ChEMBL document CHEMBL5038580 (J Med Chem, 2022).
